S100A4 MyoIIA: inhibitors of S100A4-myosin IIA peptide binding, primary screen, biochemical, fluorescence polarization, TAMRA-MyoIIA peptide. Protein S100-A4 (Homo sapiens), P26447. inhibition, % at 10.7 µM. 360,000 tested, 0.14% active;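 active = mean inhibition of at least 70% across replicates, with every replicate also reaching that level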
Target sequence (P26447 whole entry, looked up): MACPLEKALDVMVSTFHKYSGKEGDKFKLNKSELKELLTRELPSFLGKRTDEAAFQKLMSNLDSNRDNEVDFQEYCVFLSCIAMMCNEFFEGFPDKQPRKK
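Test system – S100A4 monomer (human) · Compound – single-point compound testing · Schedule – 5 min incubation before reading · Probe or stimulus – TAMRA-labelled myosin IIA heavy-chain peptide probe, 5 nM · Benchmarks – neutral control DMSO, positive control TFP · Medium – Calcium-containing HEPES buffer, pH 7.2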
CDK5 inh: inhibitors of human CDK5/p35 kinase, primary screen, biochemical, single concentration; Recombinant CDK5/p35, ADP-Glo luminescence, 60 min; inhibition, % at 10 µM; 330,000 tested, 0.01% active; AID 488839, 2010;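 active = highest replicate inhibition of at least 50% and at least 75% of replicates reaching 50%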;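 also: plate controls were DMSO neutral control for no effect and GW8510 at 10 µM for full effect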
CAL PDZ FP-1: CAL PDZ peptide-binding inhibitors, primary screen, biochemical, fluorescence polarization, Cer-tagged CAL PDZ, HTS. Golgi-associated PDZ and coiled-coil motif-containing protein (Homo sapiens), Q9HD26. purified CAL PDZ, TMR-peptide fluorescence polarization, 1 h. inhibition, % at 20 µM. 330,000 tested, 0.02% active. AID 504414, 2011;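 active = highest replicate inhibition of at least 40%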;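 also: plate controls were DMSO neutral control wells for no effect and unlabeled competitor peptide control wells for full effect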
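Material – purified CerCALP PDZ construct · Detection – FP readout, S and P plane fluorescence · Measure – percent inhibition from loss of millipolarization · Controls – unlabelled peptide for full inhibition, DMSO wells as neutral · Probe or stimulus – TMR-labelled reporter peptide T*-PRC34 bound in PDZ groove · Times – 1 h at RT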
CAL PDZ FP-2: untagged CAL PDZ binding inhibitors, primary screen, biochemical, fluorescence polarization, HTS; AID 602252, 2012; purified CAL PDZ, TMR-peptide fluorescence polarization, 1 h; inhibition, % at 24.9 µM; 300,000 tested, 0.92% active; Golgi-associated PDZ and coiled-coil motif-containing protein (Homo sapiens), Q9HD26;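 active = mean inhibition of at least 30% with at least half of replicates also reaching 30%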;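 also: 0% = DMSO neutral control and 100% = excess unlabeled competitor peptide PRC23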
Statin myotox sup: suppressors of statin myotoxicity in C2C12 myotubes, primary screen, cell-based, single point, plate reader; rescue of ATP level, % at 7.49 µM; C2C12 myotubes + simvastatin, ATP luminescence, 48 h; scaled: DMSO 0, geranylgeraniol control 100; AID 602340, 2012; 330,000 tested, 0.78% active;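 active = mean ATP rescue above about 67%, or every replicate alone reaching that limit, limit read from the data, passing the limit was not always enough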;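 also: myotubes were challenged with 10 µM simvastatin during compound exposure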
dFosB act-1: activators of delta FosB homodimer, primary screen, biochemical, fluorescence polarization, TAMRA-CDK5 oligo, single point; Protein FosB (Mus musculus), P13346; purified delta FosB; percent of positive-control signal above neutral wells; activation, % at 25 µM; 340,000 tested, 0.99% active;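 active = mean activation above about 17%, with every replicate also reaching it, limit read from the data, passing the limit was not always enough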
Target sequence (P13346 whole entry, looked up): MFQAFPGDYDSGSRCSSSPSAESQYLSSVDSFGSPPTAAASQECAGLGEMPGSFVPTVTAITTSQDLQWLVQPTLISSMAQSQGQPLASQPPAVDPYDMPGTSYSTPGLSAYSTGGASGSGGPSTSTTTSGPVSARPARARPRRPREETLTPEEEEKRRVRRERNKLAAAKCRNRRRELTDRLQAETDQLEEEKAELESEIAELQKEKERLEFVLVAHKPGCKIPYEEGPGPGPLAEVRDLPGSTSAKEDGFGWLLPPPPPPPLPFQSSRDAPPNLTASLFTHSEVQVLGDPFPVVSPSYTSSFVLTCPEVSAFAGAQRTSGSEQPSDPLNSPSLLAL
dFosB act-2: activators of mouse delta FosB DNA binding, confirmation, biochemical, fluorescence polarization, TAMRA-CDK5 oligo, cherry-picked samples. shares compounds with dFosB act-1. purified delta FosB; normalised: neutral wells 0, positive control 100. activation, % at 24.9 µM. 2,400 tested, under 10 active. AID 588690, 2011;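 active = highest replicate activation at or above 34% and every replicate reaching that threshold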;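 also: higher polarization means more probe DNA bound by delta FosB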
* = called active by the depositor; ? = inconclusive; · = not tested or not shown. The list is not random: actives were taken first. Their share in the collection is about 2%.

SMILES	S100A4 MyoIIA	CDK5 inh	CAL PDZ FP-1	CAL PDZ FP-2	Statin myotox sup	dFosB act-1	dFosB act-2
NS(=O)(=O)c1ccc(NC(=O)c2ccc3c(c2)CCN3S(=O)(=O)c2ccccc2)cc1	1	1	-1	2	-26	32*	1
Cc1cc(NS(=O)(=O)c2ccc(NC(=O)CCCOc3ccccc3C)cc2)nc(C)n1	-6	0	-2	-7	14	-11	·
CCOc1ccccc1N(CC(=O)NCc1ccncc1)S(=O)(=O)c1ccccc1	2	0	-1	-3	-6	-8	·
S=C(c1ccccc1)N1CCN(c2ccccc2)CC1	-4	0	-1	-6	13	0	·
CCc1noc(N)c1C(=O)Nc1ccc(F)c(Cl)c1	·	0	-3	-4	0	-7	·
CCC1CCCCN1CCCNC(=O)c1ccc(/C=C2/Sc3ccccc3NC2=O)cc1 (stereo not given)	3	2	-13	-13	-33	38*	0
CC(=O)c1c(C)n(CC(=O)NCc2ccco2)c2ccccc12	-2	2	0	1	8	-4	·
CCOC(=O)c1c(CNCCN(CC)CC)n(C)c2cc(Br)c(OC)cc12	·	0	-3	-7	·	24*	?
Cc1ccccc1NC(=O)Cc1nc(COC(=O)c2cc([N+](=O)[O-])ccc2N)cs1	-3	0	-2	·	9	27*	-7
NC(=O)c1cc(S(=O)(=O)NCc2ccc(F)cc2)cs1	-8	·	-2	-3	4	-4	·
CN1c2ccc(C#Cc3cccnc3)cc2[C@@H]2[C@@H](CCN2C(=O)C2CCOCC2)[C@H]1CO	9	·	·	·	4	·	·
CCCn1c(SCC(=O)Nc2nc(C)c(C(=O)OC)s2)nnc1C(C)C	·	0	·	20	2	-19	·
O=C1CCCN1CN(C(=O)c1ccc2c(c1)OCO2)c1cccc(Cl)c1	-2	-1	-1	4	2	2	·
CCCCNS(=O)(=O)c1cc(-c2nn(C)c(=O)c3ccccc23)ccc1C	-1	-2	-1	56*	-1	-7	·
OCC[C@H]1C[C@@H](O)[C@H](O)[C@@]2(CCCc3ccccc3O2)O1	1	0	0	-2	-2	-7	·
COc1ccc(CNCCC(c2ccc(F)cc2)c2ccc(OC)cc2)cc1 (stereo not given)	·	1	-4	-2	·	21*	4
CO[C@@H]1CN(C)C(=O)c2cc(NC(C)=O)ccc2OC[C@@H](C)N(C(=O)c2ccncc2)C[C@H]1C	5	·	·	·	4	·	·
CCOC(=O)C(NCc1ccco1)(NC(=O)c1ccccc1)C(F)(F)F (stereo not given)	·	2	-1	43*	13	3	·
COc1ccc(-c2nc(Cn3c(SCc4ccc(C)cc4)nc4ccncc43)c(C)o2)cc1OC	-5	0	0	·	-11	39*	3
O=C(CCN1C(=O)C2C3C=CC(C3)C2C1=O)N1CCN(c2cccc(Cl)c2)CC1 (stereo not given)	·	0	0	-3	-5	-4	·
COc1ccc(NC(=O)CCCn2c(=O)c3sccc3n(Cc3ccc(C)cc3)c2=O)cc1	·	0	-1	·	·	29*	-1
CCC1CCc2sc(C(=O)NCC(c3ccc(OC)cc3)N3CCOCC3)cc2C1 (stereo not given)	-1	-2	0	-27	-13	-6	·
COc1cc(OC)cc(-c2ncc3ccccn23)c1	-2	-6	0	-3	-8	-4	·
CCc1ccccc1NC(=O)CC1CS(=O)(=O)CC1CC(=O)Nc1ccccc1CC (stereo not given)	·	-4	-2	-2	·	1	·
CCCC(=O)NC1CCCc2c1cnn2-c1ccc(C)c(C)c1 (stereo not given)	3	0	0	-2	4	-3	·
SMILES	S100A4 MyoIIA	CDK5 inh	CAL PDZ FP-1	CAL PDZ FP-2	Statin myotox sup	dFosB act-1	dFosB act-2
OCCNCCNCc1ccc(-c2ccccc2)cc1	-3	·	·	·	·	·	·
O=C(Nc1nc2ccccc2s1)c1cccc(S(=O)(=O)N2CCc3ccccc32)c1	-1	-2	-3	0	3	34*	1
CCOC(=O)c1cnc(SCC(=O)Nc2cc(OC)cc(OC)c2)nc1N	·	0	-2	-2	-3	-1	·
Cc1onc(-c2c(Cl)cccc2Cl)c1C(=O)Nc1ccc(Cl)cn1	2	1	0	1	·	-5	·
CC[C@H](C)[C@@H]1NC(=O)c2cc([N+](=O)[O-])cc(F)c2NCCCC[C@@H](C(N)=O)NC(=O)[C@H](CCCCN)NC1=O	-6	3	-1	1	1	21*	3
COc1ccc(Cn2c(=N)c(C(=O)NC3CCCCC3)cc3c(=O)n4ccccc4nc32)cc1	-1	·	-3	2	-3	34*	5
CCC(C)(NC(=O)c1ccccn1)C(=O)NC1CCCC1 (stereo not given)	6	2	-1	1	·	-4	·
COc1ccc(-c2cc(C(=O)Nc3cc(C)nn3-c3ccccc3)no2)cc1	·	2	1	-4	-8	23*	-3
Cc1cccc(NC(=O)Cc2nnc(NC(=O)Nc3ccccc3F)s2)c1	-3	1	-1	8	·	40*	2
C=CCn1c(=O)c(C(=O)Nc2ccc(C)cn2)c(O)c2ccccc21	-3	0	-3	·	-6	-3	·
C[C@H]1CCCCO[C@@H](CN(C)C(=O)Nc2ccc3c(c2)OCO3)[C@@H](C)CN([C@@H](C)CO)C(=O)c2cc(NC(=O)Nc3ccc(F)cc3)ccc2O1	-2	·	·	·	·	·	·
O=S(=O)(NC1CC1)c1ccc(S(=O)(=O)N2CCCC3(CCCCC3)C2)cc1	·	-2	-1	-6	-6	16*	7
COc1ccc(Cl)cc1NC(=O)Cn1nnc(C(=O)NCCc2ccc(OC)c(OC)c2)c1N	-7	0	-1	-2	35	38*	6
O=C(Cn1nc(C(=O)O)c2ccccc2c1=O)Nc1cccc(S(=O)(=O)N2CCCCC2)c1	5	-2	-1	-4	3	28*	8
COc1ccc(-c2cc3c(=O)n(CC(=O)NCc4ccc(F)cc4)ncn3n2)cc1	-1	1	-1	50*	-8	101*	?
CNc1ccc(C(=O)OCC(=O)NCc2ccc3c(c2)OCO3)cc1[N+](=O)[O-]	-1	-1	0	-7	-1	36*	-1

Compound activity: PubChem BioAssay, Broad Institute
